# Experimental data collected from several papers.
SMILES,tested on,test,test system,conditions,quantity,value
O=C(O)c1cccnc1Nc1cccc(C(F)(F)F)c1,U-87 MG,"cell growth or viability, SRB",,48 h,GI50,> 30 µM
C=CC(=O)NC1CCN(c2ncc3ncnc(Nc4ccc(Oc5ccc6c(c5)ncn6C)c(C)c4)c3n2)CC1,EKVX,cell growth or viability,,,EC50,0.0025 µM
Cc1[nH]c(C(=O)Nc2ccc(C(=O)NCC(=O)O)cc2N2CCN(C(=O)OC(C)(C)C)CC2)c(Cl)c1Cl,Klebsiella aerogenes,"microbial growth, broth dilution",ATCC13408,,MIC,> 32 µg/mL
COc1ccc(C(=O)CSc2nc(C)cc(C)c2C#N)cc1,Leishmania infantum,parasite growth,mouse Macrophage,"intracellular, amastigote",EC50,25.2 µM
CC(=NNC(=O)COc1ccc2c(C)c(Cc3ccccc3)c(=O)oc2c1C)c1ccc(Br)cc1,HCT-116,"cell growth or viability, MTT",,0.2 µg/mL,viability,66%
C=CC(=O)c1cccnc1Nc1cc(C(F)(F)F)ccc1OCc1ccccc1,U-87 MG,"cell growth or viability, SRB",,48 h,GI50,9.65 µM
Cc1[nH]c(C(=O)Nc2ccc(C(=O)NCC(=O)O)cc2N2CC[C@H](NC(=O)OC(C)(C)C)C2)c(Cl)c1Cl,Klebsiella aerogenes,"microbial growth, broth dilution",ATCC13408,,MIC,> 32 µg/mL
Cc1cc(C)c(C#N)c(SCC(=O)c2ccccn2)n1,Leishmania infantum,parasite growth,mouse Macrophage,"intracellular, amastigote",EC50,45.5 µM
Cl.N[C@H]1CCN(c2cc(C(=O)NCC(=O)O)ccc2NC(=O)c2cc(Br)c(Br)[nH]2)C1,Klebsiella aerogenes,"microbial growth, broth dilution",ATCC13408,,MIC,> 32 µg/mL
C=CC(=O)c1cccnc1Nc1cc(C(F)(F)F)ccc1OC,U-87 MG,"cell growth or viability, SRB",,48 h,GI50,7.72 µM
Cc1cc(C)c(C#N)c(SCC(=O)c2ccccc2C)n1,Leishmania infantum,parasite growth,mouse Macrophage,"intracellular, amastigote",EC50,7.38 µM
Cl.O=C(O)CNC(=O)c1ccc(NC(=O)c2cc(Br)c(Br)[nH]2)c(N2CCNCC2)c1,Klebsiella aerogenes,"microbial growth, broth dilution",ATCC13408,,MIC,> 32 µg/mL
